The target of data set [1] is T1, FOXM1 DBD-DNA interaction (Homo sapiens, UniProt Q08050).
T1 sequence (Q08050 222-360): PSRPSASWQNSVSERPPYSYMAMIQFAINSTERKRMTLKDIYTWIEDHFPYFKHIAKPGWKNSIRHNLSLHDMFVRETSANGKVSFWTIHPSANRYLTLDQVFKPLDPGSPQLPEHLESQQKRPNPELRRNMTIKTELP
Description: EMSA displacement of FOXM1 DBD-DNA interaction. It counts as binding. A digest of the protocol: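 The DNA-binding domain of human FOXM1c was expressed as a GST fusion in E. coli BL21(DE3), induced with 1 mM IPTG at 18°C overnight. DBD (750 nM final) was preincubated with test compound 1.5 h at RT. FAM-labelled 16-bp consensus dsDNA (15 nM final) was added for 15 min. Samples ran on 6% retardation gels and were imaged by fluorescence.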
A general note: A gel shift assay detects complexes by their altered migration in electrophoresis.

Data set [2] deals with MCF-7 breast cancer cells. Description: 72 h growth inhibition in MCF-7 cells. It counts as cell-based. The settings on record: Homo sapiens, MCF7, 72 h, read-out: GI50 (50% growth inhibition). The method, boiled down:
(§1)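 Cell lines came from ECACC. MCF-7 and MDA-MB-231 were grown in DMEM + 10% FBS, and PEO-1 in RPMI + 10% FBS. Cells were exposed to test compound for 72 h. GI50 is the concentration giving 50% growth inhibition.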

In data set [3] the test system is MDA-MB-231 ER-negative breast cancer cells. Description: Cell viability assay, MDA-MB-231 cells. Format: cell-based. To be noted: Homo sapiens, MDA-MB-231, 72 h. The method, boiled down:
as §1

Data set [4] concerns PEO-1 ovarian cancer cells. Description: Cell viability assay, PEO-1 cells. It counts as cell-based. The settings on record: Homo sapiens, PEO1, 72 h. A digest of the protocol: as §1
Data set [5] deals with FOXM1 in MCF-7 cells. Description: Western blot of total lysate and chromatin fraction of treated MCF-7 cells. Format: cell-based, human. The settings on record: 6 h, 20 μM. The method, boiled down:
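MCF-7 cells were treated 6 h with test compound or DMSO. Whole-cell RIPA lysates and isolated chromatin pellets (sonicated in Laemmli buffer) ran on 8–16% Tris-glycine gels. Blots were probed overnight at 4°C with anti-FOXM1 (1:1000), actin (1:5000) or histone H3 (1:10000), then with IR-dye secondaries. FOXM1 was quantified relative to actin (lysate) or H3 (chromatin).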
On the technique in general: Immunoblotting shows a protein as a band on a membrane.

In data set [6] the test system is 20S proteasome. Description: 20S proteasome activity assay. The settings on record: 10 μM inhibitor, 37°C, 90 m. It counts as biochemical. The method, boiled down:
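Recombinant 20S proteasome with an AMC-linked peptide substrate that fluoresces on cleavage. Substrate dilution of 1:200 was chosen from an AMC standard curve. Test compound at 10 μM or DMSO control was mixed with enzyme and substrate and incubated 90 min at 37°C. Fluorescence was read at 380/460 nm and normalized to DMSO, with MG-132 as reference inhibitor.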

For data set [7], the system named is FOXM1 occupancy at CCNB1 and CDC25B gene promoters. Description: FOXM1 ChIP followed by qRT-PCR in MCF-7 cells. Format: cell-based, human. To be noted: 6 h treatment. The method, boiled down:
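MCF-7 cells at 70% confluence were treated 6 h with test compound or DMSO. Cells were crosslinked with 1% formaldehyde 10 min at RT, quenched with glycine, lysed and sonicated. Immunoprecipitation used 3 μg rabbit polyclonal anti-FOXM1 on protein-A beads overnight, with elution at 65°C for 16 h. SYBR qPCR (40 cycles) amplified CDC25B and CCNB1 promoters. Enrichment was normalized to a cyclin D1 intergenic control region.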

Data set [8] deals with FOXM1 target gene transcripts in MCF-7 cells. Description: RNA-seq differential expression in MCF-7 cells. It counts as cell-based, human. To be noted: 6 h. The method, boiled down:
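MCF-7 cells were treated for 3, 6 or 9 h, in three replicates per time point, against 0 h controls. TruSeq libraries gave 100-nt single-end reads, which were adapter/quality trimmed, aligned to hg19 and counted per gene. Differential expression used the edgeR exact test with library-size (CPM) normalization, and FDR < 0.01 counted as significant.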

The test system of data set [9] is genes with FOXM1 promoter occupancy (ENCODE ChIP-seq, MCF-7). Format: cell-based, human. The settings on record: ENCODE ChIP-seq datasets. A digest of the protocol: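 Differentially expressed genes at 3 h were defined as FDR < 0.01 and logFC > 0.3 […]. ENCODE FOX-family ChIP-seq peaks (MACS) shared by both duplicates were mapped to promoters (−2000 to +100 bp of TSS). Proportions were compared by chi-squared test. Temporal clusters came from fuzzy c-means (9 clusters, fuzzification 1.35) on 1552 genes with abs(logFC) > 0.75.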

The subject of data set [10] is CDC25B expression in MDA-MB-231 cells. Description: CDC25B expression in MDA-MB-231 cells. To be noted: 3 h treatment. Format: cell-based, human. A digest of the protocol: (§2)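 MDA-MB-231 (DMEM + 10% FBS) or PEO-1 (RPMI + 10% FBS) cells were exposed to test compound for 3 h. CDC25B transcript was measured by qRT-PCR with commercial gene-specific primer sets, with ACTB and YWHAZ primer sets also run.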

In data set [11] the test system is CDC25B expression in PEO-1 cells. Description: CDC25B expression in PEO-1 cells. Format: cell-based, human. To be noted: 3 h treatment. The method, boiled down: as §2
Data set [12] deals with T2, FOXM1 DBD (GST fusion) (Homo sapiens, UniProt Q08050 222-360).
T2 sequence: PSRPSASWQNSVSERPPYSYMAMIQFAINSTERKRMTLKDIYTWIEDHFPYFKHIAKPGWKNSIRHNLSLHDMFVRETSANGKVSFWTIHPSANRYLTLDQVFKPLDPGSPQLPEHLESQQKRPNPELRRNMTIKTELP
Description: EMSA.

The target in data set [13] is T3, FOXM1 full length (FOXM1c, GST fusion) (Homo sapiens, UniProt Q08050 1-763).
T3 sequence: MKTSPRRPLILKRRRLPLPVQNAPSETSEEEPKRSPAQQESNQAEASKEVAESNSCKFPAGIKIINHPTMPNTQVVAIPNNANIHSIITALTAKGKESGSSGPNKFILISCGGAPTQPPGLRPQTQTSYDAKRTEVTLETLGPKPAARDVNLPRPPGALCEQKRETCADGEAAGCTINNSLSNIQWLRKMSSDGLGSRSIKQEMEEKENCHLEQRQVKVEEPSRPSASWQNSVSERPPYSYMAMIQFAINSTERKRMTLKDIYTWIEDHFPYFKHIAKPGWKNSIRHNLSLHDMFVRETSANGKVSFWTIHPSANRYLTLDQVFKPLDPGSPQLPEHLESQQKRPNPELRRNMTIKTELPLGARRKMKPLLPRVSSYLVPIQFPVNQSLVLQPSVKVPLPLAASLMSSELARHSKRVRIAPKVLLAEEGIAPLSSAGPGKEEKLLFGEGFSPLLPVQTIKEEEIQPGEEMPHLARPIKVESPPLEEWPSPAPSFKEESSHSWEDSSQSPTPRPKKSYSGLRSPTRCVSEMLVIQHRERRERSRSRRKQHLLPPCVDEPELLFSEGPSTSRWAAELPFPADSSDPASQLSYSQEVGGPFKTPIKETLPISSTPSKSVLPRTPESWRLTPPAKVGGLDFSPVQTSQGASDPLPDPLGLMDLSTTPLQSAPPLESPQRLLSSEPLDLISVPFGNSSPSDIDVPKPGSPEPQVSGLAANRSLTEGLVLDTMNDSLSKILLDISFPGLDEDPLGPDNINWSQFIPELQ
Description: fluorescence polarization. For orientation: In fluorescence polarisation assays a small probe gives low polarisation when free and higher when bound to something large.

Data set [14] addresses T2, FOXM1 DBD (GST fusion). Description: fluorescence polarization.
Data set [15] has as its target T2, FOXM1 DBD (GST fusion). Description: fluorescence polarization. The source holds these as a separate data set.
Data set [16] addresses T2, FOXM1 DBD (GST fusion). Description: competition.

We go through four molecules from publication PMC4258842 (Nature communications, 2014).

“Also recorded” adds a separate entry of the source.

What is called IC50 is the point on the concentration scale where inhibition reaches its midpoint. A high value points to lower potency. A word on the GI50: it is the concentration giving 50% growth inhibition. As usually defined, the Kd is the concentration at which binding is half-saturated.

`Nc1c(C(=O)Nc2ccc(F)cc2)sc2nc(-c3cccs3)cc(C(F)(F)F)c12` [FDI-6, 3-amino-N-(4-fluorophenyl)-6-(thiophen-2-yl)-4-(trifluoromethyl)thieno[2,3-b]pyridine-2-carboxamide] displayed an IC50 in data set [1] of 22500 ± 12300 nM. Besides, in data set [2], the GI50 worked out at 18000 ± 3000 nM. The same molecule came in with a concentration for 50% growth inhibition (GI50) in data set [3] of 21800 nM. Further, the concentration for 50% growth inhibition (GI50) in data set [4] is 18100 nM. Besides, the “decrease of chromatin bound FOXM1” value in [5] (MCF-7 cells, normalized to Histone H3) is listed as roughly 50%. Further, in data set [5] (MCF-7 total lysate, normalized to Actin), the “overall amount of FOXM1 protein” value is given as “unaffected”. Further, the “inhibition of the 20S proteasome” value in [6] is “did not inhibit; also recorded: inactive”. Further, in data set [7], the “change in FOXM1 occupancy at CCNB1 gene promoter” value is −0.68 log2 fold and the “change in FOXM1 occupancy at CDC25B gene promoter” value is on record as −0.64 log2 fold. Further, in data set [8], the AURKA transcript change was −0.83 log2 fold change, the CCNA2 transcript change is recorded as −0.65 log2 fold change, the CCNB1 transcript change is −0.86 log2 fold change and the CDKN3 transcript change was −0.739 log2 fold change. In data set [8], the CENPA transcript change is −0.61 log2 fold change, the KIF20A transcript change is listed as −1.22 log2 fold change, the NEK2 transcript change is recorded as −0.86 log2 fold change and the PLK1 transcript change is on record as −0.92 log2 fold change. Further, in data set [9], the “enrichment of differentially expressed genes for promoter occupancy of other FOX transcription factors (FOXA1, FOXA2, FOXP2)” value is “did not show enrichment”. The CDC25B expression result in data set [10] is listed as “down-regulates”. In data set [11], the CDC25B expression entry is “down-regulates”.
Take `C=C(NC(=O)C(=C)NC(=O)c1csc(C2=N[C@@H]3c4csc(n4)[C@H]4NC(=O)c5csc(n5)[C@H]([C@](C)(O)[C@@H](C)O)NC(=O)[C@H]5CSC(=N5)/C(=C/C)NC(=O)[C@H]([C@@H](C)O)NC(=O)c5csc(n5)[C@]3(CC2)NC(=O)[C@H](C)NC(=O)C(=C)NC(=O)[C@H](C)NC(=O)[C@H]([C@@H](C)CC)N[C@@H]2C=Cc3c([C@H](C)O)cc(nc3[C@H]2O)C(=O)O[C@@H]4C)n1)C(N)=O` [thiostrepton, reference compound]: the IC50 in data set [1] was found to be 45000 ± 16400 nM. The 50% growth inhibitory concentration (GI50) in [2] was 2700 nM.

B1: FOXM1 consensus DNA probe, 16 bp (dsDNA)
DNA 1: AAACAAACAAACAATC
DNA 2: GATTGTTTGTTTGTTT
Take B1: the equilibrium dissociation constant (Kd) stood at 301 ± 21 nM in [12], 300 ± 64 nM in data set [13], 224 ± 30 nM in [14] and 158 nM in [15].

B2: unlabeled FOXM1 consensus DNA, 16 bp (dsDNA)
DNA 1: AAACAAACAAACAATC
DNA 2: GATTGTTTGTTTGTTT
B2 had a concentration for half-maximal inhibition (IC50) in data set [16] of 57 ± 5 nM.
